This is an account of results in ChEMBL document CHEMBL3611989, “Discovery and characterization of aryl isonitriles as a new class of compounds versus methicillin- and vancomycin-resistant Staphylococcus aureus” (Eur J Med Chem, 2015).

Converted amounts (≈) assume the structure as drawn. A value given as a limit tells only on which side of the number the result lay.

Data set [1] relates to Staphylococcus aureus. Put plainly: Antimicrobial activity against methicillin-resistant Staphylococcus aureus USA200 assessed as reduction in bacterial growth incubated for 18 to 20 hrs at 37 degC by broth microdilution method. Type of data set: functional. A digest of the protocol: (§1)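 Modified CLSI broth microdilution. Bacterial suspension of about 1 × 10^5 CFU/mL in tryptic soy broth. Each agent was added in triplicate to the first row and serially diluted down the plate. Plates were incubated at 37 °C for 18-20 h. MIC was read as the lowest concentration with no visible growth.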
In general terms: Dilution methods test growth across graded concentrations, often in twofold steps.

Data set [2] deals with Staphylococcus aureus. Put plainly: Antimicrobial activity against vancomycin-resistant Staphylococcus aureus VRS2 assessed as reduction in bacterial growth incubated for 18 to 20 hrs at 37 degC by broth microdilution method. It is filed as functional. A digest of the protocol: as §1
For data set [3], the system named is Staphylococcus aureus. Briefly: Antimicrobial activity against vancomycin-intermediate-resistant Staphylococcus aureus NRS1 assessed as reduction in bacterial growth incubated for 18 to 20 hrs at 37 degC by broth microdilution method. It is filed as functional. Put shortly: as §1
Data set [4] has as its system Staphylococcus aureus. Briefly: Antimicrobial activity against methicillin-resistant Staphylococcus aureus USA700 assessed as reduction in bacterial growth incubated for 18 to 20 hrs at 37 degC by broth microdilution method. It is filed as functional. A digest of the protocol: as §1
For data set [5], the system named is Staphylococcus aureus. Put plainly: Antimicrobial activity against methicillin-sensitive Staphylococcus aureus NRS72 assessed as reduction in bacterial growth incubated for 18 to 20 hrs at 37 degC by broth microdilution method. Type of data set: functional. Put shortly:
as §1

In data set [6] the test system is Staphylococcus aureus. Put plainly: Antimicrobial activity against methicillin-resistant Staphylococcus aureus NRS119 assessed as reduction in bacterial growth incubated for 18 to 20 hrs at 37 degC by broth microdilution method. It is filed as functional. A digest of the protocol:
as §1

In data set [7] the test system is Staphylococcus aureus. Put plainly: Antimicrobial activity against methicillin-resistant Staphylococcus aureus USA100 assessed as reduction in bacterial growth incubated for 18 to 20 hrs at 37 degC by broth microdilution method. Type of data set: functional. A digest of the protocol: as §1
The subject of data set [8] is Staphylococcus aureus. Put plainly: Antimicrobial activity against methicillin-resistant Staphylococcus aureus USA300 assessed as reduction in bacterial growth incubated for 18 to 20 hrs at 37 degC by broth microdilution method. It is filed as functional. A digest of the protocol: as §1
The subject of data set [9] is Staphylococcus aureus. Put plainly: Antimicrobial activity against methicillin-resistant Staphylococcus aureus USA500 assessed as reduction in bacterial growth incubated for 18 to 20 hrs at 37 degC by broth microdilution method. Type of data set: functional. Put shortly:
as §1

Data set [10] deals with J774. Put plainly: Cytotoxicity against mouse J774 cells assessed as reduction in cell viability at 64 uM incubated for 2 hrs by MTS assay. It is filed as cell-based. The following applies: j774, 2 h. A digest of the protocol: (§2)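 Murine J774 macrophages grown in DMEM with 10% FBS at 37 °C, 5% CO2. Compounds were tested in triplicate at 16, 32, 64 and 128 μM for 2 h, with DMSO-matched vehicle controls. MTS reagent was then added and absorbance read at OD490. Viability is given as percent of DMSO-treated cells (mean of triplicate ± standard deviation), compared by paired t-test (P < 0.05).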
(Tetrazolium assays rely on reduction of a dye to a coloured formazan, in cell work by metabolically active cells.)

Data set [11] concerns J774. It is filed as cell-based. The settings on record: mouse, j774, 2 h, 128 µM.
In data set [12] the test system is J774. Put plainly: Cytotoxicity against mouse J774 cells assessed as reduction in cell viability at 32 uM incubated for 2 hrs by MTS assay. Type of data set: cell-based. The settings on record: j774, 2 h. A digest of the protocol: as §2

With `[C-]#[N+]c1ccccc1CP(=O)(OCC)OCC`, the MIC was 128 µM (≈ 32.4 µg/mL) with Staphylococcus aureus [1]; > 128 µM in the data set with Staphylococcus aureus [2]; 128 µM (≈ 32.4 µg/mL) in the data set on Staphylococcus aureus [3]; > 128 µM in the data set on Staphylococcus aureus [4]; > 128 µM in the data set with Staphylococcus aureus [5]; > 128 µM in the data set with Staphylococcus aureus [6]. Moreover, the MIC in the data set on Staphylococcus aureus [7], in the data set on Staphylococcus aureus [8] and in the data set with Staphylococcus aureus [9] was > 128 µM in each case.
`[C-]#[N+]c1ccccc1/C=C(\C)c1ccccc1`: the MIC in the data set with Staphylococcus aureus [1] is 64 µM (≈ 14 µg/mL); in the data set on Staphylococcus aureus [2], > 128 µM; with Staphylococcus aureus [3], 4 µM (≈ 0.877 µg/mL); in the data set on Staphylococcus aureus [4], 16 µM (≈ 3.51 µg/mL); in the data set on Staphylococcus aureus [5], 8 µM (≈ 1.75 µg/mL); in the data set on Staphylococcus aureus [6] it was > 128 µM. Further, the MIC is 8 µM (≈ 1.75 µg/mL) in the data set on Staphylococcus aureus [7], > 128 µM in the data set on Staphylococcus aureus [8] and > 128 µM with Staphylococcus aureus [9].
On to `[C-]#[N+]c1ccccc1/C=C(\CC)c1ccc(OC)cc1`, for which the MIC in the data set with Staphylococcus aureus [2] is 8 µM (≈ 2.11 µg/mL); in the data set with Staphylococcus aureus [3] it was 4 µM (≈ 1.05 µg/mL); in the data set on Staphylococcus aureus [4], 4 µM (≈ 1.05 µg/mL); in the data set on Staphylococcus aureus [6] it was > 128 µM; with Staphylococcus aureus [8] it was 16 µM (≈ 4.21 µg/mL). For the same compound, the Activity entry in the data set with J774 [10] is recorded as “Toxic”; in the data set on J774 [11], “Toxic”; in the data set with J774 [12] it was “Non-toxic”.
Take `[C-]#[N+]c1ccccc1/C=C(\CC)c1cccc(C(F)(F)F)c1`: the MIC in the data set with Staphylococcus aureus [2] was 8 µM (≈ 2.41 µg/mL); in the data set with Staphylococcus aureus [3], 2 µM (≈ 0.603 µg/mL); in the data set with Staphylococcus aureus [4] it was 2 µM (≈ 0.603 µg/mL); in the data set with Staphylococcus aureus [5], 4 µM (≈ 1.21 µg/mL); in the data set on Staphylococcus aureus [7], 4 µM (≈ 1.21 µg/mL); in the data set with Staphylococcus aureus [8], > 128 µM. The Activity entry with J774 [10] is “Toxic”; in the data set with J774 [11] it was “Toxic”; with J774 [12] it was “Non-toxic”.
`[C-]#[N+]c1ccccc1/C=C/c1cccc(C(F)(F)F)c1`: the MIC in the data set with Staphylococcus aureus [1] is 4 µM (≈ 1.09 µg/mL); with Staphylococcus aureus [2], 8 µM (≈ 2.19 µg/mL); in the data set on Staphylococcus aureus [3] it was 2 µM (≈ 0.547 µg/mL); in the data set with Staphylococcus aureus [4] it was 4 µM (≈ 1.09 µg/mL); in the data set on Staphylococcus aureus [5], 2 µM (≈ 0.547 µg/mL); in the data set with Staphylococcus aureus [7], 4 µM (≈ 1.09 µg/mL). In addition, the values for the Activity entry in the data set on J774 [10], in the data set on J774 [11] and in the data set with J774 [12] were “Non-toxic”, “Toxic” and “Non-toxic”, respectively.
For `[C-]#[N+]c1ccccc1/C=C/c1ccc([N+](=O)[O-])cc1`, the MIC in the data set with Staphylococcus aureus [1] was 4 µM (≈ 1 µg/mL); in the data set on Staphylococcus aureus [2], 8 µM (≈ 2 µg/mL); in the data set on Staphylococcus aureus [3], 4 µM (≈ 1 µg/mL); with Staphylococcus aureus [5] it was 2 µM (≈ 0.501 µg/mL); in the data set on Staphylococcus aureus [6], 16 µM (≈ 4 µg/mL); in the data set with Staphylococcus aureus [7], 4 µM (≈ 1 µg/mL). Besides, the Activity entry in the data set with J774 [10], with J774 [11] and with J774 [12] was “Toxic” each time.
`[C-]#[N+]c1ccc(/C=C/c2cccnc2)cc1`: the MIC in the data set with Staphylococcus aureus [1] is 32 µM (≈ 6.6 µg/mL); with Staphylococcus aureus [2], 8 µM (≈ 1.65 µg/mL); in the data set on Staphylococcus aureus [3], 32 µM (≈ 6.6 µg/mL); in the data set on Staphylococcus aureus [4], 16 µM (≈ 3.3 µg/mL); with Staphylococcus aureus [5], 16 µM (≈ 3.3 µg/mL); with Staphylococcus aureus [6], 64 µM (≈ 13.2 µg/mL). Further, the MIC with Staphylococcus aureus [7] is 16 µM (≈ 3.3 µg/mL); in the data set on Staphylococcus aureus [9], 32 µM (≈ 6.6 µg/mL). Also, the Activity entry was “Non-toxic” in the data set on J774 [10], “Toxic” with J774 [11] and “Non-toxic” with J774 [12].
Consider `[C-]#[N+]c1ccc(/C=C/c2ccncc2)cc1`, for which the MIC in the data set with Staphylococcus aureus [1] was 8 µM (≈ 1.65 µg/mL); in the data set on Staphylococcus aureus [2] it was 4 µM (≈ 0.825 µg/mL); with Staphylococcus aureus [3] it was 8 µM (≈ 1.65 µg/mL); with Staphylococcus aureus [4] it was 8 µM (≈ 1.65 µg/mL); in the data set on Staphylococcus aureus [5], 2 µM (≈ 0.412 µg/mL); with Staphylococcus aureus [7] it was 8 µM (≈ 1.65 µg/mL). In addition, the Activity entry is reported as “Non-toxic” in the data set on J774 [10], “Toxic” in the data set with J774 [11] and “Non-toxic” in the data set with J774 [12].
Consider `CC(=O)NC[C@H]1CN(c2ccc(N3CCOCC3)c(F)c2)C(=O)O1` [LINEZOLID], for which the MIC with Staphylococcus aureus [1] is 2 µM (≈ 0.675 µg/mL); with Staphylococcus aureus [2], < 1 µM; with Staphylococcus aureus [3], < 1 µM; with Staphylococcus aureus [4] it was 2 µM (≈ 0.675 µg/mL); in the data set with Staphylococcus aureus [5], 2 µM (≈ 0.675 µg/mL); in the data set with Staphylococcus aureus [6], 64 µM (≈ 21.6 µg/mL). For the same compound, the MIC was < 1 µM in the data set with Staphylococcus aureus [7], 2 µM (≈ 0.675 µg/mL) in the data set on Staphylococcus aureus [8] and < 1 µM with Staphylococcus aureus [9].

The term MIC denotes the smallest concentration in the dilution series that meets the test's criterion for growth inhibition.
